One data set has as its target Proteinase K (Parengyodontium album, UniProt P06873). Nature of the data set: Proteolytic stability with proteinase K. Format: in vitro ADME. Conditions: 6 h, room temperature. Summed up:
(§1)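 Self-assembled peptide nanoparticles were exposed to proteinase K or trypsin for 6 h at room temperature with constant low-rpm stirring. Degradation was assessed by reverse-phase HPLC on a C-18 column. Morphological change of enzyme-treated particles was imaged by TEM.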

A further data set relates to trypsin. Put plainly: Proteolytic stability with trypsin. Format: in vitro ADME. Conditions: 6 h, room temperature. In a few lines: as §1
The test system of another data set is Red blood cells (RBCs). Nature of the data set: In vitro hemolysis. Format: cell-based. Conditions: human RBC suspension, 39 to 773 μM, 37 °C, 3 h, absorbance 540 nm. Summed up: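 Human blood collected in 10% citrate-phosphate-dextrose. RBCs pelleted at 1500g, 10 min, 25 °C, and washed 3–5 times in PBS. A 10% (v/v) packed-RBC suspension was mixed 1:1 with peptide nanoparticles (39–773 μM) or the siRNA nanocomplex (70–280 nM). Incubated 3 h at 37 °C, then re-spun. Released hemoglobin read in supernatant at 540 nm. PBS and 0.2% Triton X-100 served as controls.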

The conditions of data set [1]: ref [31]; cited from earlier work.

Numbered stars: 1 amine (or outer) side, 2 acyl side, 3 side chain; on linkers, the order of the positions; unused ones are H or OH. Square brackets hold non-standard residues; d marks the D form. Peptide text beside a SMILES is read from it. X1 = O=C(C(=Cc1ccccc1)N[*:1])[*:2]

Chain of Proteinase K (P06873 106-384): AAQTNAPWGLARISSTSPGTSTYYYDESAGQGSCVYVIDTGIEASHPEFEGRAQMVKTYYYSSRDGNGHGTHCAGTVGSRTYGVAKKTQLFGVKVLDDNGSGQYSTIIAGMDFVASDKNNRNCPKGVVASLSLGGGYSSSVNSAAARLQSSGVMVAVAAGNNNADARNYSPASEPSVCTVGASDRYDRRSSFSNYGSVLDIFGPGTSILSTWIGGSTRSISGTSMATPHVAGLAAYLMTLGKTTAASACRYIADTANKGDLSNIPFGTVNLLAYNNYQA

In the case of `N=C(N)NCCC[C@H](NC(=O)C(=Cc1ccccc1)NC(=O)[C@@H](N)CCCNC(=N)N)C(=O)NCC(=O)N[C@@H](CC(=O)O)C(N)=O` [RΔFRGD] (H-R[X1]RGD-NH2), on Proteinase K, the “morphological change after proteinase K (TEM)” value was “no changes in morphological structures”. In addition, the “stability to trypsin compared with natural analogue RFRGD” value in the data set with trypsin (RP-HPLC C-18, RFRGD NPs in PBS (Fig S2b)) is on record as “significantly more stable”. Also, in the data set on trypsin (TEM), the “morphological change after trypsin (TEM)” value is “no changes in morphological structures”. The “proteolytic stability to trypsin (RP-HPLC)” value in the data set on trypsin (constant stirring, RP-HPLC C-18) is given as “observable degradation”. For the same compound, in the data set on Red blood cells (RBCs), the hemolysis entry is on record as “less than 5%”.
arginine-α,β-dehydrophenylalanine [RΔF]: in data set [1], the size of nanospheres is recorded as 60–80 nm.

Values taken from publication PMC9583317 (ACS Omega, 2022).
